The values that follow come from the array DNA melting data of Ke et al. (doi:10.1101/2024.01.08.574731).

Data set [1] can be described thus: melting temperature; fluorescence melt of hairpins on a sequencing array, two-state fit, raised by 9.35 °C to match UV melts. The note with it: sodium 0.088 M. Put shortly: (§1)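 Cy3 fluorescence of library hairpins on a sequenced MiSeq flow cell, with annealed Cy3 and quencher oligos, was imaged in 50 mM Na-HEPES pH 8.0, 25 mM NaCl in 2.5 °C steps up to 60 °C. Signals were normalised to pre-quench Cy3 and to control variants. Melting temperature and folding enthalpy came from bootstrapped two-state fits, inverse-variance combined over four replicates. Fitted temperatures were raised by 9.35 °C to match UV melts.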

The nature of data set [2]: folding enthalpy; higher = less favourable; fluorescence melt of hairpins on a sequencing array, two-state fit. Particulars: sodium 0.088 M. The procedure, abridged: as §1

Turning to GACGGCGAAAGCCATGTC ((((((....)))..))), the Tm in data set [1] came to 45.2 °C. In data set [2], the folding enthalpy is -13.3 kcal/mol.
On to GACGGCGAAAGCCCGTC ((((((....))).))), for which the Tm in data set [1] turned out to be 65.4 °C. Besides, in data set [2], the folding enthalpy was -24.7 kcal/mol.
For GACGGCGAAAGCCGCGTC ((((((....)))..))), in that order: 50.9 °C and -8.52 kcal/mol.
On the same counts, the results for GACGGGAAACCGTC (((((....))))) are 58.6 °C and -29 kcal/mol.
On the same counts, the results for GACGGGCCGAAAGGCGTC (((..(((....)))))) are 48.8 °C and -15 kcal/mol.
GACGGGCGAAAGCCTGTC (((.(((....))).))): the Tm in data set [1] is 67.3 °C. The folding enthalpy in data set [2] was -26.2 kcal/mol.
On the same counts, the results for GACGGGGGAAACCCCACC (..((((....))))..) are 30.3 °C and -7.44 kcal/mol.
Turning to GACGGTCCGAAAGGAGTC (((..(((....)))))), the Tm in data set [1] came to 34.2 °C. Further, the folding enthalpy in data set [2] is -14.2 kcal/mol.
For GACGGTGGAAACGTCGTC ((((..(....)..)))), in that order: 54.8 °C and -31.6 kcal/mol.
For GACGTAACGAAAGTTGTC (((..(((....)))))), in that order: 37.5 °C and -25 kcal/mol.
For GACGTAGGAAACTACATC ((.((((....)))).)), in data set [1], the Tm turned out to be 28.4 °C. Also, the folding enthalpy in data set [2] is -13.1 kcal/mol.
On the same counts, the results for GACGTAGGAAACTACGCC (.(((((....))))).) are 43.6 °C and -16.6 kcal/mol.
For GACGTCCGAAAGGAAGTC (((.(((....))).))), the Tm in data set [1] worked out at 54.7 °C. Further, in data set [2], the folding enthalpy is -34.7 kcal/mol.
On the same counts, the results for GACGTCCGAAAGGATGTC (((.(((....))).))) are 60.1 °C and -42.9 kcal/mol.
On the same counts, the results for GACGTCGGAAACAACGTC (((((.(....).))))) are 45.2 °C and -30.5 kcal/mol.
For GACGTGCGAAAGCAGTC (((.(((....)))))), in that order: 54.9 °C and -21.6 kcal/mol.
For the sequence GACGTTACGAAAGTAGTC (((..(((....)))))), in data set [1], the Tm was 44.2 °C. Also, the folding enthalpy in data set [2] is -27.2 kcal/mol.
For GACGTTCCGAAAGGAGTC (((..(((....)))))), in that order: 36.6 °C and -17 kcal/mol.
Consider GACGTTGGAAACAACGCC (.(((((....))))).), for which the Tm in data set [1] was found to be 48.8 °C. The folding enthalpy in data set [2] was -12.4 kcal/mol.
For GACTAAACGAAAGTTGTC (((..(((....)))))), in that order: 34.9 °C and -19.6 kcal/mol.
As to GACTAAGGAAACCTAGTC (((((.(....).))))), in data set [1], the Tm is 35.6 °C. Moreover, the folding enthalpy in data set [2] was -25.7 kcal/mol.
Turning to GACTACCGAAAGGTTGTC (((.(((....))).))), the Tm in data set [1] was 53.1 °C. Besides, the folding enthalpy in data set [2] was -31.3 kcal/mol.
On to GACTACGAAAGTAAGTC ((((((....))).))), for which, in data set [1], the Tm is 47.1 °C. The folding enthalpy in data set [2] is -29.4 kcal/mol.
For the sequence GACTACGAAAGTACGTC ((((((....))).))), the Tm in data set [1] came out at 43.3 °C. For the same sequence, the folding enthalpy in data set [2] is -25.7 kcal/mol.
For the sequence GACTACGAAAGTAGAGTC ((((((....)))..))), the Tm in data set [1] was found to be 34.7 °C. Moreover, in data set [2], the folding enthalpy is -13.7 kcal/mol.
For GACTACGAAAGTAGGGTC ((((((....)))..))), in that order: 46.7 °C and -16.5 kcal/mol.
For GACTACGAAAGTAGTGTC ((((((....)))..))), the Tm in data set [1] turned out to be 50.4 °C. Also, the folding enthalpy in data set [2] is -15.4 kcal/mol.
For GACTACGCGAAAGCGGTC (((..(((....)))))), in that order: 38 °C and -15.1 kcal/mol.
On the same counts, the results for GACTACGGAAACGCAGTC ((((.((....)).)))) are 42.1 °C and -28.3 kcal/mol.
On the same counts, the results for GACTAGAAATAGTC (((((....))))) are 37.6 °C and -15.7 kcal/mol.
GACTAGCGAAAGCTTGTC (((.(((....))).))): the Tm in data set [1] came out at 54.7 °C. In addition, the folding enthalpy in data set [2] was -31.3 kcal/mol.
GACTAGGGAAACCTAGCC (.(((((....))))).): the Tm in data set [1] worked out at 38.4 °C. Besides, in data set [2], the folding enthalpy was -19.7 kcal/mol.
On the same counts, the results for GACTATACGAAAGTAGTC (((..(((....)))))) are 34.1 °C and -24.4 kcal/mol.
For the sequence GACTATGGAAACACAGTC ((((.((....)).)))), the Tm in data set [1] came out at 33 °C. Also, the folding enthalpy in data set [2] was -19.1 kcal/mol.
On the same counts, the results for GACTCAGGAAACTGAGTC (((((((....))))))) are 60.8 °C and -46 kcal/mol.
As for GACTCCGAAAGGAAGTC ((((((....))).))), the Tm in data set [1] worked out at 52.4 °C. In addition, the folding enthalpy in data set [2] was -28.8 kcal/mol.
Take GACTCCGAAAGGACCGTC ((((((....)))..))): the Tm in data set [1] came out at 29.7 °C. Moreover, the folding enthalpy in data set [2] was -13.8 kcal/mol.
With GACTCCGAAAGGAGGTC ((((((....))).))), the Tm in data set [1] is 56.2 °C. In data set [2], the folding enthalpy was -13.5 kcal/mol.
As to GACTCCGAAAGGATGGTC ((((((....)))..))), the Tm in data set [1] was 39.4 °C. Moreover, the folding enthalpy in data set [2] was -21.7 kcal/mol.
Take GACTCCGAAAGGATTGTC ((((((....)))..))): the Tm in data set [1] worked out at 36.8 °C. The folding enthalpy in data set [2] was -16.3 kcal/mol.
For GACTCGCGAAAGCGGTC (((.(((....)))))), the Tm in data set [1] was 51.8 °C. For the same sequence, in data set [2], the folding enthalpy was -14.3 kcal/mol.
With GACTCGGGAAACTGAGTC (((((.(....).))))), the Tm in data set [1] was 52.7 °C. The folding enthalpy in data set [2] was -37.2 kcal/mol.
For GACTGAGGAAACTCAGTC (((((((....))))))), in that order: 61.5 °C and -34.8 kcal/mol.
For GACTGAGGAAACTTGGTC (((..((....))..))), the Tm in data set [1] amounted to 32.7 °C. Also, the folding enthalpy in data set [2] was -15.7 kcal/mol.
GACTGCCCGAAAGGGGTC (((..(((....)))))): the Tm in data set [1] came out at 35.6 °C. The folding enthalpy in data set [2] is -9.57 kcal/mol.
For GACTGCGAAAGCAAAGTC ((((((....)))..))), in that order: 47 °C and -21.7 kcal/mol.
Turning to GACTGCGAAAGCAATGTC ((((((....)))..))), the Tm in data set [1] came to 44.3 °C. Also, in data set [2], the folding enthalpy was -14.9 kcal/mol.
As for GACTGCGAAAGCAGAGTC ((((((....)))..))), in data set [1], the Tm was 45.1 °C. For the same sequence, in data set [2], the folding enthalpy is -11.8 kcal/mol.
For GACTGCGAAAGCAGCGTC ((((((....)))..))), in that order: 50.7 °C and -10.3 kcal/mol.
On the same counts, the results for GACTGCGAAAGCATAGTC ((((((....)))..))) are 46.9 °C and -19.4 kcal/mol.
On the same counts, the results for GACTGCGAAAGCATCGTC ((((((....)))..))) are 47.1 °C and -12.2 kcal/mol.
Turning to GACTGCGAAAGCATGGTC ((((((....)))..))), the Tm in data set [1] was determined as 42.7 °C. Moreover, in data set [2], the folding enthalpy is -14.9 kcal/mol.
On the same counts, the results for GACTGCGCGAAAGCGGTC (((..(((....)))))) are 48 °C and -11.3 kcal/mol.
For GACTGGAAACAGTC (((((....))))), in that order: 51.7 °C and -35.1 kcal/mol.
On the same counts, the results for GACTGGCCGAAAGGCGTC (((..(((....)))))) are 50.8 °C and -11.8 kcal/mol.
Regarding GACTGGCGAAAGCCTGTC (((.(((....))).))), the Tm in data set [1] turned out to be 68.9 °C. Further, the folding enthalpy in data set [2] was -21.6 kcal/mol.
For GACTGTGCGAAAGCAGTC (((..(((....)))))), in that order: 45.1 °C and -18 kcal/mol.
Take GACTGTGGAAACGCAGTC (((((.(....).))))): the Tm in data set [1] came to 51.9 °C. Moreover, the folding enthalpy in data set [2] was -31.7 kcal/mol.
Consider GACTTCCGAAAGGAGGTC (((.(((....))).))), for which, in data set [1], the Tm amounted to 54.8 °C. The folding enthalpy in data set [2] is -36.6 kcal/mol.
Regarding GACTTGCCGAAAGGCGTC (((..(((....)))))), in data set [1], the Tm came out at 36.4 °C. Further, the folding enthalpy in data set [2] is -11.6 kcal/mol.
On the same counts, the results for GACTTGGGAAACCAAATC ((.((((....)))).)) are 28 °C and -14 kcal/mol.
For GACTTTGGAAACGAAGTC (((((.(....).))))), in that order: 44.6 °C and -29.4 kcal/mol.
On to GAGAAACGAAAGTTCCTC (((.(((....))).))), for which the Tm in data set [1] was found to be 36.5 °C. Further, the folding enthalpy in data set [2] was -27 kcal/mol.
For GAGAACGAAAGTTCGCTC ((((((....)))..))), in that order: 53.6 °C and -19.8 kcal/mol.
On the same counts, the results for GAGAACGAAAGTTTCTC ((((((....))).))) are 43.5 °C and -25.1 kcal/mol.
For GAGAACGAAAGTTTGCTC ((((((....)))..))), in that order: 28.6 °C and -16.8 kcal/mol.
Turning to GAGAACGGAAACGTCCTC (((.(((....))).))), in data set [1], the Tm worked out at 40.2 °C. The folding enthalpy in data set [2] was -24.5 kcal/mol.
For GAGAACGGAAACGTTCCC (.(((((....))))).), in that order: 40 °C and -11.9 kcal/mol.
On the same counts, the results for GAGAAGGGAAACCTCCTC (((.(((....))).))) are 28.8 °C and -17.7 kcal/mol.
As to GAGAATGGAAACATTCCC (.(((((....))))).), the Tm in data set [1] amounted to 31.2 °C. In addition, the folding enthalpy in data set [2] is -19.6 kcal/mol.
For GAGACAACGAAAGTTCTC (((..(((....)))))), in that order: 28.3 °C and -20.4 kcal/mol.
On the same counts, the results for GAGACACGAAAGTGCCTC (((.(((....))).))) are 51.3 °C and -33.4 kcal/mol.
On the same counts, the results for GAGACAGCGAAAGCTCTC (((..(((....)))))) are 45.5 °C and -9.49 kcal/mol.
